Measurements: ChEMBL document CHEMBL1155338, “Antioxidant and antibacterial studies of arylazopyrazoles and arylhydrazonopyrazolones containing coumarin moiety” (2009)
Activity calls are given as the source filed them. The calls are words filed in the database; no cut-off is given here.

What was measured:
Format in all cases: functional
[1] = system: Radical scavenging activity; assay: Antioxidant activity assessed as DPPH radical scavenging after 30 mins; set-up: concentration or dose not given beside the values
Outline: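 Compound in methanol mixed 1:1 with methanolic DPPH, both 0.2 mM stocks, giving 0.1 mM each final. Shaken, left 30 min, then A517 read. % scavenging = [(Ab + As) − Am]/Ab × 100, where Ab is DPPH alone, As is compound alone and Am is the mixture. Ascorbic acid reference. Three replicates, averaged.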

[2] = system: Bacillus subtilis; assay: Antimicrobial activity against Bacillus subtilis NCIM 2010 after 24 hrs by disk diffusion method
Outline: (§1)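 Disc diffusion on nutrient agar. Plates were swabbed evenly with a standard inoculum ([…] c.f.u./ml, 0.5 McFarland). 6.25 mm filter-paper discs were dry-heat sterilized (140 °C, 1 h), soaked in test compound at 250 mcg/disc, and placed on the agar. Solvent, growth and ciprofloxacin controls were included. Plates were incubated inverted 24 h at 37 °C and inhibition zones measured.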

[3] = system: Staphylococcus aureus; assay: Antimicrobial activity against Staphylococcus aureus NCIM 5021 after 24 hrs by disk diffusion method; outline: as §1

SMILES | Activity [1] | inhibition zone (IZ) [2] | inhibition zone (IZ) [3]
O=C(O)c1cn(C2CC2)c2cc(N3CCNCC3)c(F)cc2c1=O [CIPROFLOXACIN] | inactive | 33.7 mm | 30 mm
Cc1nn(C(=O)COc2ccc3c(C)cc(=O)oc3c2)c(C)c1/N=N/c1ccc([N+](=O)[O-])cc1 | 32% | inactive | inactive
Cc1nn(C(=O)COc2ccc3c(C)cc(=O)oc3c2)c(C)c1/N=N/c1cccc([N+](=O)[O-])c1 | 38% | inactive | inactive
Cc1nn(C(=O)COc2ccc3c(C)cc(=O)oc3c2)c(C)c1/N=N/c1ccc(Cl)cc1 | 32% | inactive | inactive
CC1=NN(C(=O)COc2ccc3c(C)cc(=O)oc3c2)C(=O)/C1=N/Nc1ccc(C(=O)O)cc1 | inactive | inactive | inactive
CC1=NN(C(=O)COc2ccc3c(C)cc(=O)oc3c2)C(=O)/C1=N/Nc1ccc(Br)cc1 | inactive | 14 mm | 13.7 mm
CC1=NN(C(=O)COc2ccc3c(C)cc(=O)oc3c2)C(=O)/C1=N/Nc1ccc([N+](=O)[O-])cc1 | 31% | inactive | inactive
O=C1O[C@H]([C@@H](O)CO)C(O)=C1O | 96% | inactive | inactive
Cc1ccc(/N=N/c2c(C)nn(C(=O)COc3ccc4c(C)cc(=O)oc4c3)c2C)c(C)c1 | 24% | inactive | inactive
CC1=NN(C(=O)COc2ccc3c(C)cc(=O)oc3c2)C(=O)/C1=N/Nc1ccccc1C(=O)O | 20% | 26.7 mm | 12.3 mm
CC1=NN(C(=O)COc2ccc3c(C)cc(=O)oc3c2)C(=O)/C1=N/Nc1ccc(Cl)cc1 | 53% | 24.3 mm | 11.3 mm
Cc1nn(C(=O)COc2ccc3c(C)cc(=O)oc3c2)c(C)c1/N=N/c1ccc(Br)cc1 | 55% | 27 mm | 12.7 mm
Cc1nn(C(=O)COc2ccc3c(C)cc(=O)oc3c2)c(C)c1/N=N/c1ccccc1C(=O)O | 28% | 16.7 mm | inactive
CC1=NN(C(=O)COc2ccc3c(C)cc(=O)oc3c2)C(=O)/C1=N/Nc1ccc(C)cc1C | 57% | inactive | inactive
CC1=NN(C(=O)COc2ccc3c(C)cc(=O)oc3c2)C(=O)/C1=N/Nc1cccc([N+](=O)[O-])c1 | 69% | inactive | inactive
Cc1nn(C(=O)COc2ccc3c(C)cc(=O)oc3c2)c(C)c1/N=N/c1ccc(C(=O)O)cc1 | 32% | inactive | inactive
